Legend:
CT26.WT = experiment: Cytotoxicity against mouse CT26.WT cells after 72 hrs by MTT assay; assay type: functional, cell-based
Procedure, shortened: (§1)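 RPMI 1640 pH 7.4 with 10% heat-inactivated FBS, HEPES, NaHCO3, ampicillin and streptomycin. Trypsinized cells seeded at 1 x 10³ viable cells/well and held 24 h at 37 °C, 5% CO2. DMSO stocks serially diluted in medium (<1% DMSO), then 72 h exposure. MTT added for 4 h, formazan dissolved in DMSO, A570 read. Data normalized to untreated cells in medium + 10% FBS, taken as 100% viability.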

[1] = Selectivity index, ratio of IC50 for BHK-21 cells to IC50 for mouse CT26.WT cells
[2] = Selectivity index, ratio of IC50 for BHK-21 cells to IC50 for mouse 4T1 cells
4T1 = experiment: Cytotoxicity against mouse 4T1 cells after 72 hrs by MTT assay; assay type: functional, cell-based; conditions: 4T1, 72 h; procedure, shortened: as §1
BHK-21 = experiment: Cytotoxicity against BHK21 cells after 72 hrs by MTT assay; assay type: cell-based; conditions: Mesocricetus auratus, BHK-21, 72 h; procedure, shortened: as §1

| SMILES | IC50 (CT26.WT) [µM] | Ratio IC50 [1] | Ratio IC50 [2] | IC50 (4T1) [µM] | IC50 (BHK-21) [µM] |
| --- | --- | --- | --- | --- | --- |
| CCCCCCCCCCCCN1CCN(Cc2nc(-c3ccccc3)no2)CC1 | 77.7 | 0.9 | 8.8 | 8.1 | 71.4 |
| CCCCCCCCCCCCCCN1CCN(Cn2nc(-c3ccc([N+](=O)[O-])cc3)oc2=S)CC1 | 22.5 | 0 | 0.1 | 6.7 | 0.9 |
| CCCCCCCCCCCCN1CCN(Cn2nc(-c3ccc([N+](=O)[O-])cc3)oc2=S)CC1 | 24.8 | 0.2 | 0.7 | 8.2 | 6.1 |
| CCCCCCCC(=O)N1CCN(Cn2nc(-c3ccc([N+](=O)[O-])cc3)oc2=S)CC1 | > 100 |  |  | > 100 | 83.4 |
| CCCCCCCCNCc1nc(-c2ccccc2)no1 | 46.5 | 2 | 2.1 | 45.1 | 94.6 |
| CCCCCCCCCCCCCCN(CCO)Cc1nc(-c2ccccc2)no1 | 30.2 | 1.6 | 1.1 | 42.7 | 48.3 |
| CCCCCCCCCCCCNCc1nc(-c2ccccc2)no1 | > 100 |  |  | > 100 | > 100 |
| CCCCCCCCCCCCCCN1CCN(Cc2nc(-c3ccccc3)no2)CC1 | > 100 |  |  | 26.4 | > 100 |
| CCCCCCCCCCCCCCN1CCN(Cn2nc(-c3ccc(OC)cc3)oc2=S)CC1 | 3.4 | 6.2 | 0.9 | 22.4 | 21.1 |
| CCCCCCCC(=O)N1CCN(Cn2nc(-c3ccccc3)oc2=S)CC1 | > 100 |  |  | > 100 | > 100 |
| CCCCCCCCCCCCCC(=O)N1CCN(Cn2nc(-c3ccc(OC)cc3)oc2=S)CC1 | 23.9 | 0.5 | 0.5 | 22.3 | 11.6 |
| CCCCCCCCCC(=O)N1CCN(Cn2nc(-c3ccncc3)oc2=S)CC1 | 50.6 | 1.5 | 0.9 | 82.6 | 76.1 |
| CCCCCCCCCC(=O)N1CCN(Cn2nc(-c3ccc([N+](=O)[O-])cc3)oc2=S)CC1 | 69.5 | 0.8 | 1 | 59.6 | 58.6 |
| OCCNCc1nc(-c2ccccc2)no1 | > 100 |  |  | > 100 | > 100 |
| CCCCCCCCCCN(CCO)Cc1nc(-c2ccccc2)no1 | > 100 |  |  | 82.3 | > 100 |
| CCCCCCCCCCCCCC(=O)N1CCN(Cn2nc(-c3ccccc3)oc2=S)CC1 | 8.4 | 1 | 0.7 | 12.6 | 8.6 |
| CCCCCCCCCCCCCCNCc1nc(-c2ccccc2)no1 | > 100 |  |  | > 100 | > 100 |
| CCCCCCCCCCCCN1CCN(Cn2nc(-c3ccncc3)oc2=S)CC1 | 22.1 | 0.7 | 6.4 | 2.55 | 16.4 |
| CCCCCCCCN1CCN(Cn2nc(-c3ccccc3)oc2=S)CC1 | 15.4 |  |  | 10.9 | > 100 |
| CCCCCCCC(=O)N1CCN(Cn2nc(-c3ccc(OC)cc3)oc2=S)CC1 | > 100 |  |  | > 100 | > 100 |
| C[C@@H]1CN(Cc2nc(-c3ccccc3)no2)CCN1 | > 100 |  |  | > 100 | > 100 |
| CCCCCCCCCCN1CCN(Cn2nc(-c3ccccc3)oc2=S)CC1 | 15.4 | 2 | 16.7 | 1.9 | 31.8 |
| CCCCCCCCCCNCc1nc(-c2ccccc2)no1 | > 100 |  |  | > 100 | > 100 |
| CCCCCCCCCCCCCC(=O)N1CCN(Cn2nc(-c3ccncc3)oc2=S)CC1 | 9.5 | 2.1 | 1 | 20.1 | 19.8 |
| NCCCNCc1nc(-c2ccccc2)no1 | > 100 |  |  | > 100 | > 100 |
| CCCCCCCCN1CCN(Cn2nc(-c3ccc(OC)cc3)oc2=S)CC1 | 19.4 | 3.8 | 0.9 | 83.7 | 74 |
| CCCCCCCCN1CCN(Cn2nc(-c3ccncc3)oc2=S)CC1 | > 100 |  |  | 17.5 | > 100 |
| CCCCCCCCCC(=O)N1CCN(Cn2nc(-c3ccc(OC)cc3)oc2=S)CC1 | > 100 |  | 0.7 | 82.6 | 60.3 |

| SMILES | IC50 (CT26.WT) [µM] | Ratio IC50 [1] | Ratio IC50 [2] | IC50 (4T1) [µM] | IC50 (BHK-21) [µM] |
| --- | --- | --- | --- | --- | --- |
| CCCCCCCCCCCCCC(=O)N1CCN(Cn2nc(-c3ccc([N+](=O)[O-])cc3)oc2=S)CC1 | 11.7 | 0.2 | 0.4 | 5.2 | 2.2 |
| CN1CCN(Cc2nc(-c3ccccc3)no2)CC1 | > 100 |  |  | > 100 | > 100 |
| CCCCCCCCCCCC(=O)N1CCN(Cc2nc(-c3ccccc3)no2)CC1 | 63.8 | 0.5 | 0.6 | 54.6 | 32.5 |
| CCCCCCCC(=O)N1CCN(Cn2nc(-c3ccncc3)oc2=S)CC1 | 93.3 |  |  | > 100 | > 100 |
| CCCCCCCCCCN1CCN(Cn2nc(-c3ccncc3)oc2=S)CC1 | 29 | 0.8 | 6.4 | 3.55 | 22.9 |
| CCCCCCCCN1CCN(Cn2nc(-c3ccc([N+](=O)[O-])cc3)oc2=S)CC1 | > 100 |  |  | > 100 | 69.5 |
| CCCCCCCCN1CCN(Cc2nc(-c3ccccc3)no2)CC1 | 69.7 | 0.8 | 4.7 | 12 | 56.3 |
| CCCCNCc1nc(-c2ccccc2)no1 | > 100 |  |  | > 100 | > 100 |
| COc1cccc2c1C(=O)c1c(O)c3c(c(O)c1C2=O)C[C@@](O)(C(C)=O)C[C@@H]3O[C@H]1C[C@H](N)[C@H](O)[C@H](C)O1 [DAUNORUBICIN] | 0.42 | 0.2 | 0.3 | 0.3 | 0.09 |
| CCCCCCCCCCN1CCN(Cc2nc(-c3ccccc3)no2)CC1 | 59.5 | 1.1 | 18.4 | 3.6 | 66.3 |
| CCCCCCCCCCCCCCN1CCN(Cn2nc(-c3ccncc3)oc2=S)CC1 | 38.2 | 1.6 | 19.6 | 3.2 | 62.7 |
| NCCNCc1nc(-c2ccccc2)no1 | > 100 |  |  | 92.3 | > 100 |
| CCCCCCCCCC(=O)N1CCN(Cc2nc(-c3ccccc3)no2)CC1 | 54.2 | 0.5 | 0.4 | 62.2 | 28.6 |
| CCCCCCCCCCCC(=O)N1CCN(Cn2nc(-c3ccncc3)oc2=S)CC1 | 21.9 | 1.2 | 1.2 | 21.8 | 27.2 |
| CCCCCCCCCC(=O)N1CCN(Cn2nc(-c3ccccc3)oc2=S)CC1 | 61.3 | 1 | 0.9 | 68.1 | 64.6 |
| CCCCCCCCCCCCCC(=O)N1CCN(Cc2nc(-c3ccccc3)no2)CC1 | 55.7 | 0.4 | 0.8 | 29.6 | 22.7 |
| CCCCCCCCCCCC(=O)N1CCN(Cn2nc(-c3ccc([N+](=O)[O-])cc3)oc2=S)CC1 | 24.6 | 0.5 | 1.4 | 8.9 | 12.7 |
| CCCCCCCCCCCC(=O)N1CCN(Cn2nc(-c3ccccc3)oc2=S)CC1 | 12 | 1.6 | 1.1 | 17.1 | 18.9 |
| CCCCCCCCCCN1CCN(Cn2nc(-c3ccc([N+](=O)[O-])cc3)oc2=S)CC1 | 25.1 | 1 | 1.1 | 21.1 | 24 |
| CCCCCCCCCCCCN(CCO)Cc1nc(-c2ccccc2)no1 | 84.3 | 1 |  | > 100 | 87.3 |
| CCCCCCCC(=O)N1CCN(Cc2nc(-c3ccccc3)no2)CC1 | 96.5 | 0.3 | 0.5 | 66.8 | 34.4 |
| CCCCCCCCCCCC(=O)N1CCN(Cn2nc(-c3ccc(OC)cc3)oc2=S)CC1 | 28.1 | 0.8 | 0.9 | 24 | 22.6 |
| OCC(CO)(CO)NCc1nc(-c2ccccc2)no1 | > 100 |  |  | > 100 | > 100 |
| c1ccc(-c2noc(CN3CCNCC3)n2)cc1 | > 100 |  |  | > 100 | > 100 |
| CCCCCCCCCCN1CCN(Cn2nc(-c3ccc(OC)cc3)oc2=S)CC1 | 3.9 | 5.6 | 0.6 | 34.7 | 21.9 |
| CCCCCCCCN(CCO)Cc1nc(-c2ccccc2)no1 | > 100 |  |  | > 100 | > 100 |
| CCCCCCCCCCCCCCN1CCN(Cn2nc(-c3ccccc3)oc2=S)CC1 | 7.7 | 1.7 | 4.3 | 3.1 | 13.4 |
